Results from different studies.
Compare with care: the assays were run in different laboratories. Converted amounts (≈) assume the structure as drawn.

Compound	tested on	assay	system	conditions	quantity	result
N#Cc1ccc(-c2c(-c3ccccn3)nc3n2CCC3)cc1	Leishmania infantum	parasite growth	–	5 days, intracellular, amastigote	EC50	31.6 µM
COc1ccc(NC(=O)c2c(Nc3ccccc3)sc(C#N)c2NC(=O)CNc2ccc(C)cc2)cc1	HCT-116	cell growth or viability, SRB	–	100 µM, 48 h	viability	60.3%
Fc1ccc(NCc2c(-c3ccccn3)nc3ccccn23)cc1	Leishmania infantum	parasite growth	–	5 days, intracellular, amastigote	EC50	12.6 µM
O=C1NC(=S)N/C1=C\c1ccc(-c2ccc(N(c3ccccc3)c3ccccc3)cc2)cc1	Streptococcus mutans	microbial killing, broth dilution	ATCC25175	–	MBC	> 1000 µg/mL
COc1ccc2occ(/C=C/c3ccc(O)cc3)c(=O)c2c1	HSC-2	cell growth or viability, MTT	–	7 h	CC50	5.5 µM
O=C1NC(=S)S/C1=C\c1ccc(-c2ccc(N(c3ccccc3)c3ccccc3)cc2)cc1	Streptococcus pyogenes	microbial killing, broth dilution	ATCC19615	–	MBC	> 1000 µg/mL
COc1ccc(NC(=O)c2c(Nc3ccccc3)sc(C#N)c2NC(=O)CNc2ccc([N+](=O)[O-])cc2)cc1	HCT-116	cell growth or viability, SRB	–	10 nM, 48 h	viability	92.4%
O=C(O)CN1C(=O)/C(=C/c2c3ccccc3c(-c3ccc(N(c4ccccc4)c4ccccc4)cc3)c3ccccc23)SC1=S	Streptococcus mutans	microbial growth, broth dilution	ATCC25175	–	MIC	> 1000 µg/mL
Cc1cccc(-c2c(-c3ccccn3)nc3n2CCC3)c1	Leishmania infantum	parasite growth	–	5 days, intracellular, amastigote	EC50	0.631 µM
COc1ccc(NC(=O)c2c(Nc3ccccc3)sc(C#N)c2NC(=O)CNc2ccc(Cl)cc2)cc1	HCT-116	cell growth or viability, SRB	–	100 µM, 48 h	viability	33.5%
COc1ccc(/C=C/c2coc3ccc(OC)cc3c2=O)cc1	HSC-2	cell growth or viability, MTT	–	21 h	CC50	2.5 µM
CCCN(c1ccc(F)cc1)c1c(-c2ccccn2)nc2ccccn12	Leishmania infantum	parasite growth	–	5 days, intracellular, amastigote	EC50	1.58 µM
COc1ccc(NC(=O)c2c(Nc3ccccc3)sc(C#N)c2NC(=O)CNc2ccc(OC)c(OC)c2)cc1	HCT-116	cell growth or viability, SRB	–	1 µM, 48 h	viability	65.2%
COc1cccnc1-c1nc2ccccn2c1Nc1ccc(F)cc1	Leishmania infantum	parasite growth	–	5 days, intracellular, amastigote	EC50	31.6 µM
O=C(O)CN1C(=O)/C(=C/c2ccc(-c3ccc(N(c4ccccc4)c4ccccc4)cc3)c3ccccc23)SC1=S	Streptococcus mutans	microbial killing, broth dilution	ATCC25175	–	MBC	> 1000 µg/mL
NC(=O)N1c2ccccc2C=Cc2ccccc21	–	MES seizures	rat	oral	ED50	10.9 mg/kg
COc1ccc2occ(/C=C/c3cc(OC)c(OC)c(OC)c3)c(=O)c2c1	HSC-2	cell growth or viability, MTT	–	21 h	CC50	5.1 µM
COc1ccc(NC(=O)c2c(Nc3ccccc3)sc(C(=O)NN=Cc3ccc(Cl)cc3)c2NC(C)=O)cc1	HCT-116	cell growth or viability, SRB	–	100 µM, 48 h	viability	50.9%
O=C1NC(=S)S/C1=C\c1ccc(-c2ccc(N(c3ccccc3)c3ccccc3)cc2)c2ccccc12	Streptococcus mutans	microbial killing, broth dilution	ATCC25175	–	MBC	> 1000 µg/mL
COc1ccc(NC(=O)c2c(Nc3ccccc3)sc(C(=O)NN=Cc3ccc(OC)c(O)c3)c2NC(C)=O)cc1	HCT-116	cell growth or viability, SRB	–	10 µM, 48 h	viability	35.6%
Cc1ccc2nc(-c3ccccn3)c(CN(CC(C)C)c3cccc(C(F)(F)F)c3)n2c1	Leishmania infantum	parasite growth	–	intracellular, amastigote	EC50	3.16 µM
O=C(O)CN1C(=O)/C(=C/c2ccc(-c3ccc(N(c4ccccc4)c4ccccc4)cc3)cc2)SC1=S	Streptococcus pyogenes	microbial growth, broth dilution	ATCC19615	–	MIC	15.6 µg/mL (≈ 29.8 µM)
CC(=O)N(c1ccc(F)cc1)c1c(-c2ccccn2)nc2ccccn12	Leishmania infantum	parasite growth	–	intracellular, amastigote	IC50	> 64 µM
COc1ccc(C=NNC(=O)c2sc(Nc3ccccc3)c(C(=O)Nc3ccc(OC)cc3)c2NC(C)=O)cc1	HCT-116	cell growth or viability, SRB	–	10 nM, 48 h	viability	86.1%
COc1ccc2nc(-c3cc(N(C)C)ccn3)c(N(C)c3ccc(F)cc3)n2c1	Leishmania infantum	parasite growth	–	intracellular, amastigote	EC50	1.58 µM
O=C(O)CN1C(=O)/C(=C/c2c3ccccc3c(-c3ccc(N(c4ccccc4)c4ccccc4)cc3)c3ccccc23)NC1=S	Streptococcus mutans	microbial killing, broth dilution	ATCC25175	–	MBC	> 1000 µg/mL
COc1ccc(NC(=O)c2c(Nc3ccccc3)sc(C(=O)NN=Cc3ccc(C)cc3)c2NC(C)=O)cc1	HCT-116	cell growth or viability, SRB	–	1 µM, 48 h	viability	76.4%
